Laboratory results from article PMC11480350 (Nature Communications, 2024).
Where a SMILES comes first, the peptide text is derived from it. Where no end group is shown, it is not given here. [ ]: non-standard residue; d: D form. The star is where a group is joined. pS = N[C@@H](COP(=O)(O)O)C(=O)O; Cbz = O=C(OCc1ccccc1)*

Legend:
SCMC = test: Strep pull-down of 14-3-3 paralogs; type: binding, mouse; settings: Strep-Tactin pull-down, purified SCMC and 14-3-3 paralogs, SDS-PAGE
Method in brief: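 SCMC was expressed in Sf9 cells for 60 h at 27 °C: His-MATER 1–1059, Strep-TLE6 48–581, Strep-FLOPED 1–164, Strep-FILIA 1–124 or 1–256. It was purified by Ni-NTA, anion exchange and Superose 6. GST-14-3-3 paralogs came from E. coli, were 3C-cleaved, and went through anion exchange and Superdex 200. Proteins were mixed with SCMC or buffer control and captured on Strep-Tactin at 4 °C. Washes contained 0.5% NP-40 and elution used 50 mM biotin. Read-out was SDS-PAGE/immunoblot.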

Mouse zygotes = test: Early embryonic development of zygotes with PKA inhibitor; type: cell-based; settings: H89 20 μM, commencing from 72 h pHCGi
mouse 14-3-3γ = test: 14-3-3γ degradation, immunoblotting in HEK-293F cells; type: cell-based
14-3-3γ [1] = biological target: T1, 14-3-3γ (Mus musculus, UniProt P61982); test: Isothermal titration calorimetry; type: binding; settings: ITC, 25 °C, pH 7.5, 3 independent experiments
T1 sequence (P61982 1-247): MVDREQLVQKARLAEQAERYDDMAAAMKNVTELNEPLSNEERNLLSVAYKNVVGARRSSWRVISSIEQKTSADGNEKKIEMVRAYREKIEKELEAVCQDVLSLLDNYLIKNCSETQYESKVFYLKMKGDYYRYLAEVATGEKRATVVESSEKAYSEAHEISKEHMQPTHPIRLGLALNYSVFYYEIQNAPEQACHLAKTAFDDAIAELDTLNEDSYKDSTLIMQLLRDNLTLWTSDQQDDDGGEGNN
Method in brief: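 Mouse 14-3-3γ was expressed in E. coli as a GST fusion and purified on glutathione resin. The tag was cut with 3C protease, then the protein was polished by anion exchange and Superdex 200. TLE6 phosphopeptides were titrated into 14-3-3γ (e.g., 1.3 mM peptide into 50 μM protein). Data were corrected for dilution heat and curve-fitted for Kd. Three independent titrations, mean ± S.D.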

14-3-3γ [2] = biological target: 14-3-3γ (UniProt P61982); test: anti-Flag; settings: reference: wild-type TLE6
[3] = biological target: His-tagged 14-3-3γ (mouse) (UniProt P61982); test: ITC

14-3-3γ: mouse 14-3-3 paralog γ (1–247 aa)
binding to the SCMC (SCMC): most potent binding partner

O=S(=O)(NCCNC/C=C/c1ccc(Br)cc1)c1cccc2cnccc12 [H89]
progression of early embryonic development (Mouse zygotes): markedly retarded

CC(C)C[C@@H](C=O)NC(=O)[C@H](CC(C)C)NC(=O)[C@H](CC(C)C)NC(=O)OCc1ccccc1 [MG132] (Cbz-Leu-Leu-Leu-aldehyde)
decrease in the protein level of 14-3-3γ (mouse 14-3-3γ; MG132 20 μM with cycloheximide 100 μg/ml): effectively rescued

C[C@@H]1C[C@@H]([C@H](O)CC2CC(=O)NC(=O)C2)C(=O)[C@@H](C)C1 [cycloheximide]
level of exogenous mouse 14-3-3γ (mouse 14-3-3γ; cycloheximide 100 μg/ml): gradually degraded

TLE6 (133–144): wild-type TLE6 peptide, residues 133–144 (TRRRFLSESDEL)
binding to 14-3-3γ (in words) (14-3-3γ [1]): cannot bind to 14-3-3γ

TLE6 (203–214): wild-type TLE6 peptide, residues 203–214 (QPRHRNSLSDSA)
binding to 14-3-3γ (in words) (14-3-3γ [1]): cannot bind to 14-3-3γ

TLE6 (217–228) pS223: phosphopeptide of TLE6 residues 217–228 carrying phosphorylated Ser223 (FLIKSP[pS]ALLDY)
binding to 14-3-3γ (in words) (14-3-3γ [1]): cannot bind to 14-3-3γ

TLE6 (from UniProt Q9WVB3) S139A
binding against the reference (14-3-3γ [2]; sites S139): weaker

TLE6 (from UniProt Q9WVB3) S209A
binding against the reference (14-3-3γ [2]; sites S209): weaker

TRRRFL[pS]ESDEL [TLE6 (133–144) pS139 phosphopeptide]
Kd [3]: 55.8 µM

QPRHRN[pS]LSDSA [TLE6 (203–214) pS209 phosphopeptide]
Kd [3]: 315 µM
